Among the data in ChEMBL document CHEMBL5344453, “Selective Recognition of c-KIT 1 G-Quadruplex by Structural Tuning of Heteroaromatic Scaffolds and Side Chains” (ACS Med Chem Lett, 2024) are ΔTm, inhibition and Activity values, retold here.

For test [1], the system named is Quadruplex DNA. Briefly: Stabilization of G-quadruplex c-KIT1 5-FAM-GGGAGGGCGCTGGGAGGAGGG-TAMRA-3 (unknown origin) assessed as change in melting temperature at 1 uM incubated for 1 hr in dark condition by FRET-based melting assay. Format: nucleic-acid assay. Summed up:
(§1)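 FRET melting of dual-fluorophore-tagged oligonucleotides (200 nM) in 60 mM potassium cacodylate buffer, pH 7.4, with ligand at 1 μM; ΔTm taken against the ligand-free oligonucleotide Tm as control.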

In test [2] the test system is Quadruplex DNA. Briefly: Stabilization of G-quadruplex c-MYC 5-FAM-TGGGGAGGGTGGGGAGGGTGGGGAAGG-TAMRA- 3 (unknown origin) assessed as change in melting temperature at 1 uM incubated for 1 hr in dark condition by FRET-based melting assay. Type of test: nucleic-acid assay. The gist of the method: as §1
The subject of test [3] is Quadruplex DNA. Briefly: Stabilization of G-quadruplex c-KIT2 5-FAM-GGGCGGGCGCGAGGGAGGGG-TAMRA-3 (unknown origin) assessed as change in melting temperature at 1 uM incubated for 1 hr in dark condition by FRET-based melting assay. Format: nucleic-acid assay. Summed up:
as §1

Test [4] has as its system Quadruplex DNA. As to the kind of experiment: Stabilization of G-quadruplex BCL2 5-FAM-AGGGGCGGGCGCGGGAGGAAGGGGGCGGGAGCGGGGCTG-TAMRA-3 (unknown origin) assessed as change in melting temperature at 1 uM incubated for 1 hr in dark condition by FRET-based melting assay. Type of test: nucleic-acid assay. The gist of the method:
as §1

Test [5] relates to Quadruplex DNA. Briefly: Stabilization of G-quadruplex VEGF 5-FAM-CGGGGCGGGCCGGGGGCGGGGT-TAMRA-3 (unknown origin) assessed as change in melting temperature at 1 uM incubated for 1 hr in dark condition by FRET-based melting assay. Type of test: nucleic-acid assay. Summed up: as §1
The test system of test [6] is Quadruplex DNA. Briefly: Stabilization of G-quadruplex h-TELO 5-FAM-TTGGGTTAGGGTTAGGGTTAGGGA-TAMRA-3 (unknown origin) assessed as change in melting temperature at 1 uM incubated for 1 hr in dark condition by FRET-based melting assay. Format: nucleic-acid assay. The gist of the method:
as §1

Test [7] relates to Quadruplex DNA. Briefly: Stabilization of calf thymus […] ds DNA 5-FAM-CAATCGGATCGAATTCGATCCGATTG-TAMRA-3 assessed as change in melting temperature at 1 uM incubated for 1 hr in dark condition by FRET-based melting assay. Type of test: nucleic-acid assay. The note with it: Bos taurus. The gist of the method:
as §1

Test [8] concerns K562. Briefly: Attenuation of proto-oncogene expression in human c-KIT-positive K562 cells assessed as reduction in c-KIT oncogene expression at 2 uM measured after 24 hrs by qRT-PCR analysis relative to control. Format: functional. The gist of the method: (§2)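 K562 leukemia cells treated for 24 h. c-KIT, c-MYC and BCL-2 mRNA measured by qRT-PCR, with each gene normalized to 18s housekeeping gene expression. Reduction expressed relative to untreated cells.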
(In general: Quantitative PCR measures a nucleic acid by following its amplification.)

For test [9], the system named is K562. As to the kind of experiment: Attenuation of proto-oncogene expression in human c-KIT-positive K562 cells assessed as reduction in c-KIT oncogene expression at 4 uM measured after 24 hrs by qRT-PCR analysis relative to control. Type of test: functional. Summed up: as §2
For test [10], the system named is K562. Briefly: Attenuation of proto-oncogene expression in human c-KIT-positive K562 cells assessed as reduction in c-MYC oncogene expression at 2 uM measured after 24 hrs by qRT-PCR analysis relative to control. Format: functional. The gist of the method:
as §2

Test [11] relates to K562. Briefly: Attenuation of proto-oncogene expression in human c-KIT-positive K562 cells assessed as reduction in BCL-2oncogene expression at 2 uM measured after 24 hrs by qRT-PCR analysis relative to control. Format: functional. The gist of the method: as §2
The subject of test [12] is K562. As to the kind of experiment: Attenuation of proto-oncogene expression in human c-KIT-positive K562 cells assessed as reduction in BCL-2oncogene expression at 4 uM measured after 24 hrs by qRT-PCR analysis relative to control. Type of test: functional. The gist of the method: as §2
Test [13] is described as follows: Reduction of c-KIT oncogene expression in human K562 cells transfected with c-KIT plasmid construct assessed as reduction in luciferase expression at 2 uM measured after 36 hrs by luciferase reporter assay. Type of test: functional. Summed up: (§3)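 K562 cells transfected with luciferase-expressing plasmids carrying the promoter G-quadruplex sequence of c-KIT, c-MYC or BCL-2, then ligand-treated. Relative luciferase expression measured.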
In general terms: Reporter assays use an easily measured gene product as a stand-in for the process of interest.

Test [14] can be described thus: Reduction of c-KIT oncogene expression in human K562 cells transfected with c-KIT plasmid construct assessed as reduction in luciferase expression at 4 uM measured after 36 hrs by luciferase reporter assay. Format: functional. The gist of the method:
as §3

Test [15] is described as follows: Reduction of c-MYC oncogene expression in human K562 cells transfected with c-MYC plasmid construct assessed as reduction in luciferase expression at 2 uM measured after 36 hrs by luciferase reporter assay. Type of test: functional. The gist of the method: as §3
Test [16] in a line: Reduction of c-MYC oncogene expression in human K562 cells transfected with c-MYC plasmid construct assessed as reduction in luciferase expression at 4 uM measured after 36 hrs by luciferase reporter assay. Format: functional. Summed up: as §3
Test [17] in a line: Reduction of BCL-2 oncogene expression in human K562 cells transfected with BCL-2 plasmid construct assessed as reduction in luciferase expression at 2 uM measured after 36 hrs by luciferase reporter assay. Type of test: functional. Summed up:
as §3

The nature of test [18]: Reduction of BCL-2 oncogene expression in human K562 cells transfected with BCL-2 plasmid construct assessed as reduction in luciferase expression at 4 uM measured after 36 hrs by luciferase reporter assay. Type of test: functional. Summed up:
as §3

Test [19] is described as follows: Reduction of c-KIT protein expression in human K562 cells at 2 uM measured after 24 hrs by Western blotting analysis relative to control. Format: functional. Summed up: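 Lysates of treated K562 cells probed by Western blot for c-KIT protein, with GAPDH as housekeeping reference.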
Test [20] concerns K562. As to the kind of experiment: Induction of DNA damage in human K562 cells assessed as cells exhibiting DNA damage at 5.5 uM incubated for 24 hrs by DNA damage assay (reference value: 10.8%). Format: functional.
Test [21] has as its system K562. Briefly: Induction of DNA damage in human K562 cells assessed as cells exhibiting DNA damage at 11 uM incubated for 24 hrs by DNA damage assay (reference value: 10.8%). Format: functional.

Broadly, the ΔTm is the shift of the melting midpoint relative to a reference. For the molecule `Nc1nc(CC(=O)Nc2nc(CC(=O)NCCCn3cc(-c4ccc5oc6ccccc6c5c4)nn3)cs2)cs1`, the ΔTm with Quadruplex DNA [1], in the test with Quadruplex DNA [2], with Quadruplex DNA [3], with Quadruplex DNA [4], in the test on Quadruplex DNA [5] and with Quadruplex DNA [6] was < 6 °C each time. Besides, in the test with Quadruplex DNA [7], the ΔTm is < 6 °C.

Consider `NCCn1cc(-c2ccc3[nH]c4ccccc4c3c2)nn1`, for which the ΔTm in the test on Quadruplex DNA [1], in the test on Quadruplex DNA [2], with Quadruplex DNA [3], in the test with Quadruplex DNA [4], in the test on Quadruplex DNA [5] and in the test with Quadruplex DNA [6] was < 5.5 °C each time. The ΔTm in the test on Quadruplex DNA [7] is < 5.5 °C.

On to `O=C(Nc1ccc(-n2cc(-c3ccc4[nH]c5ccccc5c4c3)nn2)cc1)C1CCCN1` (stereo not drawn), for which the ΔTm in the test with Quadruplex DNA [1], in the test with Quadruplex DNA [2], in the test with Quadruplex DNA [3], in the test with Quadruplex DNA [4], in the test with Quadruplex DNA [5] and in the test on Quadruplex DNA [6] was < 5.5 °C in each case. In the test on Quadruplex DNA [7], the ΔTm is < 5.5 °C.

In the case of `Nc1ccc(-n2cc(-c3ccc4[nH]c5ccccc5c4c3)nn2)cc1`, the ΔTm in the test on Quadruplex DNA [1], with Quadruplex DNA [2], in the test on Quadruplex DNA [3], in the test with Quadruplex DNA [4], in the test on Quadruplex DNA [5] and with Quadruplex DNA [6] was < 5.5 °C each time. Moreover, the ΔTm in the test with Quadruplex DNA [7] was < 5.5 °C.

Take `NCCn1cc(-c2ccc3oc4ccccc4c3c2)nn1`: the ΔTm in the test on Quadruplex DNA [1], with Quadruplex DNA [2], in the test on Quadruplex DNA [3], in the test with Quadruplex DNA [4], in the test on Quadruplex DNA [5] and in the test on Quadruplex DNA [6] was < 6 °C in each case. Further, the thermal shift (ΔTm) with Quadruplex DNA [7] was < 6 °C.

With `CN(C)CCCn1cc(-c2ccc3oc4ccccc4c3c2)nn1`, the thermal shift (ΔTm) in the test on Quadruplex DNA [1], with Quadruplex DNA [2], in the test on Quadruplex DNA [3], in the test with Quadruplex DNA [4], with Quadruplex DNA [5] and with Quadruplex DNA [6] was < 6 °C in each case. Also, the ΔTm with Quadruplex DNA [7] was < 6 °C.

On to `NCCCCC(N)C(=O)Nc1ccc(-n2cc(-c3ccc4oc5ccccc5c4c3)nn2)cc1` (stereo not drawn), for which the ΔTm in the test with Quadruplex DNA [1], in the test on Quadruplex DNA [2], in the test on Quadruplex DNA [3], with Quadruplex DNA [4], with Quadruplex DNA [5] and in the test with Quadruplex DNA [6] was < 6 °C throughout. Moreover, in the test on Quadruplex DNA [7], the ΔTm was < 6 °C.

For the molecule `CN(C)CCCn1cc(-c2ccc3[nH]c4ccccc4c3c2)nn1`, the ΔTm in the test with Quadruplex DNA [1], in the test on Quadruplex DNA [2], with Quadruplex DNA [3], in the test on Quadruplex DNA [4], in the test on Quadruplex DNA [5] and in the test with Quadruplex DNA [6] was < 5.5 °C each time. Also, the ΔTm in the test on Quadruplex DNA [7] was < 5.5 °C.

As for `Nc1nc(CC(=O)Nc2nc(CC(=O)NCCCn3cc(-c4ccc5[nH]c6ccccc6c5c4)nn3)cs2)cs1`, the ΔTm in the test with Quadruplex DNA [1], with Quadruplex DNA [2], in the test on Quadruplex DNA [3], with Quadruplex DNA [4], in the test on Quadruplex DNA [5] and in the test with Quadruplex DNA [6] was < 5.5 °C throughout. Further, the ΔTm in the test with Quadruplex DNA [7] is < 5.5 °C.

The inhibition is the drop in the measured response relative to a control, in per cent. Turning to `C[n+]1ccc(-c2c3nc(c(-c4cc[n+](C)cc4)c4ccc([nH]4)c(-c4cc[n+](C)cc4)c4nc(c(-c5cc[n+](C)cc5)c5ccc2[nH]5)C=C4)C=C3)cc1.[Cl-].[Cl-].[Cl-].[Cl-]` [TMPYP4 CHLORIDE], the inhibition at 2 µM in the test with K562 [8] is 30%; with K562 [10] it was 11%; in the test with K562 [11], 37%; in test [13] it was 20.1%; in test [15] it was 24.4%; in [17], 20.7%. In test [19], this molecule came in with an inhibition at 2 µM of 10%. For the same molecule, the inhibition at 4 µM with K562 [9] stood at 48%; in the test with K562 [12] it was 45%; in [14] it was 34.1%; in test [16], 45.3%; in test [18], 39.7%. Moreover, the Activity in the test with K562 [20] amounted to 27.6%; with K562 [21] it was 30.3%.

Regarding `NCCCCC(N)C(=O)Nc1ccc(-n2cc(-c3ccc4[nH]c5ccccc5c4c3)nn2)cc1` (stereo not drawn), the ΔTm in the test with Quadruplex DNA [1], in the test with Quadruplex DNA [2], in the test on Quadruplex DNA [3], in the test with Quadruplex DNA [4], in the test with Quadruplex DNA [5] and with Quadruplex DNA [6] was < 5.5 °C each time. For the same molecule, the ΔTm in the test on Quadruplex DNA [7] is < 5.5 °C.

Consider `O=C(Nc1ccc(-n2cc(-c3ccc4oc5ccccc5c4c3)nn2)cc1)C1CCCN1` (stereo not drawn), for which the thermal shift (ΔTm) with Quadruplex DNA [1], in the test with Quadruplex DNA [2], in the test on Quadruplex DNA [3], with Quadruplex DNA [4], in the test with Quadruplex DNA [5] and in the test on Quadruplex DNA [6] was < 6 °C throughout. Besides, the thermal shift (ΔTm) with Quadruplex DNA [7] was < 6 °C.

For `Nc1ccc(-n2cc(-c3ccc4oc5ccccc5c4c3)nn2)cc1`, the ΔTm in the test with Quadruplex DNA [1], in the test on Quadruplex DNA [2], with Quadruplex DNA [3], in the test on Quadruplex DNA [4], with Quadruplex DNA [5] and in the test on Quadruplex DNA [6] was < 6 °C throughout. For the same molecule, the ΔTm in the test on Quadruplex DNA [7] is < 6 °C.
